“And” between values parts separate entries of the source, which are not always exact repeats. Equal entries are not always repeated.
Tests used:
[1] = biological target: T1, Transient receptor potential cation channel subfamily V member 1 (Rattus norvegicus, UniProt O35433); experiment: Antagonist activity against capsaicin-induced 45calcium ion uptake in CHO cells expressing rat TRPV1; assay type: functional, cell-based
Procedure, shortened: (§1)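 CHO cells recombinantly expressing rat TRPV1; inhibition of 45Ca2+ uptake triggered by capsaicin or by acid, pH 5. Functional IC50 in nM, averaged over at least two independent experiments, each with three replicates per concentration.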

[2] = biological target: T1, Transient receptor potential cation channel subfamily V member 1; experiment: Antagonist activity against acid-induced 45calcium ion uptake in CHO cells expressing rat TRPV1 at pH5; assay type: functional, cell-based; procedure, shortened: as §1

T1 sequence (O35433 whole entry): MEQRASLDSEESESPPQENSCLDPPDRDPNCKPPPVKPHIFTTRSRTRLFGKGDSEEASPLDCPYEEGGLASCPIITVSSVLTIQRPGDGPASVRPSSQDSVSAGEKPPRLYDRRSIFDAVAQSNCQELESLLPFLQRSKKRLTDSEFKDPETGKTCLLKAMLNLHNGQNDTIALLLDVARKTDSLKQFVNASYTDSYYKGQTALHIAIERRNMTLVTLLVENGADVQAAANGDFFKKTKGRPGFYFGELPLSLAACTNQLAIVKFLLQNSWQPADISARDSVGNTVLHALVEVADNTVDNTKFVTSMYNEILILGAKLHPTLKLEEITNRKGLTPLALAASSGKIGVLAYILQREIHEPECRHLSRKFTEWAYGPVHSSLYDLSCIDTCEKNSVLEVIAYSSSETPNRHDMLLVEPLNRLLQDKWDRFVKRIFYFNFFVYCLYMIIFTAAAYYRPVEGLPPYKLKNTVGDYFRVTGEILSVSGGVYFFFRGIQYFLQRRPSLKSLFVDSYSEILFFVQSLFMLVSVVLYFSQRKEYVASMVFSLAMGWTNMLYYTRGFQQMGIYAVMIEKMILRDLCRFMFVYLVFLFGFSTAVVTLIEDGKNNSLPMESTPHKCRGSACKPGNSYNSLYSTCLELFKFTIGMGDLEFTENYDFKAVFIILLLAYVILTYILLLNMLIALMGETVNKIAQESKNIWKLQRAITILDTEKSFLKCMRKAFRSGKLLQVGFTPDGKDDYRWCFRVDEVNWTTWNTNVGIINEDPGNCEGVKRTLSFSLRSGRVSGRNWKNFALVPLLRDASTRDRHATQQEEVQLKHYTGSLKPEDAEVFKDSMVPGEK

Compound | IC50 [1] [nM] | IC50 [2]
COc1ccc(-c2cc(C(F)(F)F)cc3[nH]c(N4CCN(c5ncccc5C(F)(F)F)CC4)nc23)cn1 | 111 | 99 nM
FC(F)(F)c1ccc(-c2cc3[nH]c(N4CCN(c5ncccc5C(F)(F)F)CC4)nc3cc2C(F)(F)F)cc1 | 8240 | 201 nM
Fc1ccc(Cc2cc(C(F)(F)F)cc3[nH]c(N4CCN(c5ncccc5C(F)(F)F)CC4)nc23)cc1F | 71 | 52 nM
FC(F)(F)c1ccc2[nH]c(N3CCN(c4ccncc4Cl)CC3)nc2c1 | 3910 | 8030 nM
C[C@@H]1CN(c2ncccc2Br)CCN1c1nc2c(-c3cc(F)c(F)c(F)c3)cc(C(F)(F)F)cc2[nH]1 | 6.7 | 2.6 nM
Nc1ccc(-c2cc(C(F)(F)F)cc3[nH]c(N4CCN(c5ncccc5C(F)(F)F)CC4)nc23)cc1 | 1900 | 308 nM
FC(F)(F)c1cc(C2CCC(C(F)(F)F)CC2)c2nc(N3CCN(c4ncccc4C(F)(F)F)CC3)[nH]c2c1 (stereo not given) | 10 | 9 nM
FC(F)(F)c1cc(-c2cc3ccccc3s2)c2nc(N3CCN(c4ncccc4C(F)(F)F)CC3)[nH]c2c1 | 26 | 22 nM
C[C@@H]1CN(c2ncc(CO)cc2Cl)CCN1c1nc2cc(C(F)(F)F)cc(NC(=O)OC(C)(C)C)c2[nH]1 | 2.1 | 1.1 nM
FC(F)(F)c1ccc2[nH]c(N3CCN(c4c(Cl)cccc4Cl)CC3)nc2c1 | > 40000 | 1270 nM
FC(F)(F)c1cc(-c2nccs2)c2nc(N3CCN(c4ncccc4C(F)(F)F)CC3)[nH]c2c1 | 688 | 454 nM
FC(F)(F)c1cccnc1N1CCN(c2nc3ccc(Br)cc3[nH]2)CC1 | 123 | 194 nM
CCC[C@@H]1CN(c2ncccc2C(F)(F)F)CCN1c1nc2cc(C(F)(F)F)ccc2[nH]1 |  | > 4000 nM
FC(F)(F)c1ccc2[nH]c(N3CCN(c4ncncc4Cl)CC3)nc2c1 | 2110 | > 40000 nM
C=Cc1cnc(N2CCN(c3nc4c(-c5cc(F)c(F)c(F)c5)cc(C(F)(F)F)cc4[nH]3)[C@H](C)C2)c(Cl)c1 | 1.3 | 1.7 nM
FC(F)(F)c1cnc2nc(N3CCN(c4ncccc4C(F)(F)F)CC3)[nH]c2c1 | 1550 | 884 nM
CC(O)c1cnc(N2CCN(c3nc4c(-c5cc(F)c(F)c(F)c5)cc(C(F)(F)F)cc4[nH]3)[C@H](C)C2)c(C(F)(F)F)c1 (mixture of isomers) | 1.5 | 1 nM
Fc1ccc(-c2ccc3[nH]c(N4CCN(c5ncccc5C(F)(F)F)CC4)nc3c2)cc1F | 1140 | 351 nM
C[C@@H]1CN(c2ncc(C(=O)O)cc2Cl)CCN1c1nc2c(-c3cc(F)c(F)c(F)c3)cc(C(F)(F)F)cc2[nH]1 | 46 | 27 nM
FC(F)(F)c1cc(-c2cccs2)c2[nH]c(N3CCN(c4ncccc4C(F)(F)F)CC3)nc2c1 | 373 | 221 nM

Compound | IC50 [1] [nM] | IC50 [2]
OCc1cnc(N2CCN(c3nc4ccc(C(F)(F)F)cc4[nH]3)CC2)c(Cl)c1 | 64 | 98 nM
Cc1ccc2[nH]c(N3CCN(c4ncccc4C(F)(F)F)CC3)nc2c1 |  | > 4000 nM
C[C@@H]1CN(c2ncccc2C(F)(F)F)CCN1c1nc2ccc(C(F)(F)F)cc2[nH]1 | 48 | 35 nM
CC(C)(C)c1ccc(-c2cc(C(F)(F)F)cc3[nH]c(N4CCN(c5ncccc5C(F)(F)F)CC4)nc23)cc1 |  | 4 nM
FC(F)(F)c1cc(-c2cnccn2)c2nc(N3CCN(c4ncccc4C(F)(F)F)CC3)[nH]c2c1 | 129 | 51 nM
FC(F)(F)c1ccc2nc(N3CCN(c4ncccc4C(F)(F)F)CC3)[nH]c2c1 |  | 301 nM
C[C@@H]1CN(c2ncc(C(O)c3ccccc3)cc2C(F)(F)F)CCN1c1nc2c(-c3cc(F)c(F)c(F)c3)cc(C(F)(F)F)cc2[nH]1 (stereo not given in full) | 2.8 | 3.7 nM
FC(F)(F)c1cc(N2CCCCC2)c2[nH]c(N3CCN(c4ncccc4C(F)(F)F)CC3)nc2c1 | 29 | 21 nM
C[C@@H]1CN(c2ncc(CO)cc2Cl)CCN1c1nc2c(NCc3ccccc3)cc(C(F)(F)F)cc2[nH]1 | 7 | 6.7 nM
O=[N+]([O-])c1cc(C(F)(F)F)cc2[nH]c(N3CCN(c4ncccc4C(F)(F)F)CC3)nc12 | 1660 | 878 nM
CN(C)c1ccc(-c2cc(C(F)(F)F)cc3[nH]c(N4CCN(c5ncccc5C(F)(F)F)CC4)nc23)cc1 | 108 | 69 nM
N#Cc1cccnc1N1CCN(c2nc3cc(C(F)(F)F)ccc3[nH]2)CC1 | 6290 | 7080 nM
FC(F)(F)c1cc2[nH]c(N3CCN(c4ncccc4C(F)(F)F)CC3)nc2cc1Br | 166 | 43 nM
FC(F)(F)c1ccc2[nH]c(N3CCN(c4ncccc4C(F)(F)F)CC3)nc2n1 | 1090 | 1410 nM
FC(F)(F)c1cc(-c2ccccc2)c2nc(N3CCN(c4ncccc4C(F)(F)F)CC3)[nH]c2c1 | 141 | 68 nM
C[C@@H]1CN(c2ncc([C@@H](C)O)cc2Cl)CCN1c1nc2c(-c3cc(F)c(F)c(F)c3)cc(C(F)(F)F)cc2[nH]1 | 0.6 | 2.3 nM
CC(O)c1cnc(N2CCN(c3nc4ccc(C(F)(F)F)cc4[nH]3)CC2)c(Cl)c1 (racemic) | 461 | 652 nM
CC(=O)c1cnc(N2CCN(c3nc4cc(C(F)(F)F)ccc4[nH]3)CC2)c(Cl)c1 | 581 | 832 nM
FC(F)(F)c1ccnc(N2CCN(c3nc4cc(C(F)(F)F)ccc4[nH]3)CC2)c1 | > 5640 | 11900 nM
Fc1cc(CNc2cc(C(F)(F)F)cc3[nH]c(N4CCN(c5ncccc5C(F)(F)F)CC4)nc23)cc(F)c1F | 132 | 81 nM

Compound | IC50 [1] [nM] | IC50 [2]
FC(F)(F)c1ccc(CNc2cc3[nH]c(N4CCN(c5ncccc5C(F)(F)F)CC4)nc3cc2C(F)(F)F)cc1 | 94 | 141 nM
Fc1cc(-c2cc(C(F)(F)F)cc3[nH]c(N4CCN(c5ncccc5C(F)(F)F)CC4)nc23)cc(F)c1F | 33 | 26 nM
CC(C)(C)c1ccc2[nH]c(N3CCN(c4ncccc4C(F)(F)F)CC3)nc2c1 | 183 | 282 nM
FC(F)(F)c1ccc2[nH]c(N3CCN(c4ncccc4Cl)CC3)nc2c1 | 309 | 705 nM
C[C@@H]1CN(c2ncc(CO)cc2Cl)CCN1c1nc2c(N(Cc3ccccc3)Cc3ccccc3)cc(C(F)(F)F)cc2[nH]1 | 1.9 | 0.9 nM
COC(=O)c1ccc2nc(N3CCN(c4ncccc4C(F)(F)F)CC3)[nH]c2c1 | 1230 | > 4000 nM
FC(F)(F)c1ccc(N2CCN(c3nc4cc(C(F)(F)F)ccc4[nH]3)CC2)nc1 | 11300 | > 40000 nM
CC(C)(C)c1ccc2nc(N3CCN(c4ncccc4Cl)CC3)[nH]c2c1 | 87 | 310 nM
C[C@H]1CN(c2nc3c(-c4cc(F)c(F)c(F)c4)cc(C(F)(F)F)cc3[nH]2)CCN1c1ncccc1Br | 767 | 254 nM
Fc1ccc2[nH]c(N3CCN(c4ncccc4C(F)(F)F)CC3)nc2c1 | > 4000 | > 4000 nM
C[C@H]1CN(c2ncccc2Br)CCN1c1nc2c(-c3cc(F)c(F)c(F)c3)cc(C(F)(F)F)cc2[nH]1 | 104 | 75 nM
FC(F)(F)c1cc(-c2ccncc2)c2[nH]c(N3CCN(c4ncccc4C(F)(F)F)CC3)nc2c1 | 267 | 188 nM
C[C@@H]1CN(c2ncc(CO)cc2Cl)CCN1c1nc2cc(C(F)(F)F)cc(NC(=O)C3CCCCC3)c2[nH]1 | 1.6 | 1.2 nM
CC[C@@H]1CN(c2ncccc2C(F)(F)F)CCN1c1nc2cc(C(F)(F)F)ccc2[nH]1 | 648 | > 4000 nM
FC(F)(F)c1ccc2nc(N3CCN(c4ncccc4C(F)(F)F)CC3)n(Cc3ccccc3)c2c1 | 577 | 151 nM and 157 nM
FC(F)(F)c1cc(/C=C/c2ccccc2)c2[nH]c(N3CCN(c4ncccc4C(F)(F)F)CC3)nc2c1 | 185 | 140 nM
CNC(=O)c1cnc(N2CCN(c3nc4ccc(C(F)(F)F)cc4[nH]3)CC2)c(Cl)c1 | 493 | > 40000 nM
FC(F)(F)c1ccc2nc(N3CCN(c4c(Cl)cncc4Cl)CC3)[nH]c2c1 | 1370 | 1990 nM
NC(=O)c1cnc(N2CCN(c3nc4cc(C(F)(F)F)ccc4[nH]3)CC2)c(Cl)c1 | 430 | 1000 nM
Nc1cc(C(F)(F)F)cc2[nH]c(N3CCN(c4ncccc4C(F)(F)F)CC3)nc12 |  | > 4000 nM
